From ChEMBL document CHEMBL2150928, “Symmetric kv1.5 blockers discovered by focused screening” (ACS Med Chem Lett, 2012)
≈ marks a conversion by molar mass, not a printed value. Blank lines part the entries; values can stand above or below the compound they belong to. Calls of active or inactive are those of the source. The calls are words filed in the database; no cut-off is given here.

What was measured:
[1] = biological target: Potassium voltage-gated channel subfamily A member 5 (Homo sapiens, UniProt P22460); assay: Inhibition of human Kv1.5 ion channel after 3 mins by high-throughput planar patch clamp assay
Sequence of Potassium voltage-gated channel subfamily A member 5 (P22460 whole entry): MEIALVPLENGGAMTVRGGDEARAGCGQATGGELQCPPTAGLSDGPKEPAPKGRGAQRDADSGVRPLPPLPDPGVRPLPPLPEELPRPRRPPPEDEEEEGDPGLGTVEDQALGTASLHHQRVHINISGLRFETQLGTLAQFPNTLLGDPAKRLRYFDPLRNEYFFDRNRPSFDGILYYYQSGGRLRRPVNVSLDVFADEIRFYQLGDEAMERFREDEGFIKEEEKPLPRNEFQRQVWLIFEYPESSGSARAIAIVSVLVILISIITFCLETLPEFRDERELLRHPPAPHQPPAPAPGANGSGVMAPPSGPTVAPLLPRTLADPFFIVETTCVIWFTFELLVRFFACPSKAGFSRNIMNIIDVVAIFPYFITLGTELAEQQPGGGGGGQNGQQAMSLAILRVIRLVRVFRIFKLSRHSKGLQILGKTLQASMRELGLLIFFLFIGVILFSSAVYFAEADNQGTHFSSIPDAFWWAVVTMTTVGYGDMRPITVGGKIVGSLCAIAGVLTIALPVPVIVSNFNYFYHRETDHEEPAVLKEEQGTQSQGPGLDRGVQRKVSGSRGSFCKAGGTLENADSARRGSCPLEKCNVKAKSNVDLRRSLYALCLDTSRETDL
How it was run: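 Electrophysiology run on IonWorks high-throughput planar patch clamp, following a previously published method. IC50 values come from concentration-response testing of compounds retested for LC/MS purity.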

[2] = Octanol-water distribution coefficient, log D of the compound at pH 7.4 by shake-flask method; assay type: physicochemical
[3] = biological target: Voltage-gated inwardly rectifying potassium channel KCNH2 (Homo sapiens, UniProt Q12809); assay: Inhibition of human ERG expressed in CHOK1 cells; assay type: cell-based, CHO-K1
Sequence of Voltage-gated inwardly rectifying potassium channel KCNH2 (Q12809 whole entry): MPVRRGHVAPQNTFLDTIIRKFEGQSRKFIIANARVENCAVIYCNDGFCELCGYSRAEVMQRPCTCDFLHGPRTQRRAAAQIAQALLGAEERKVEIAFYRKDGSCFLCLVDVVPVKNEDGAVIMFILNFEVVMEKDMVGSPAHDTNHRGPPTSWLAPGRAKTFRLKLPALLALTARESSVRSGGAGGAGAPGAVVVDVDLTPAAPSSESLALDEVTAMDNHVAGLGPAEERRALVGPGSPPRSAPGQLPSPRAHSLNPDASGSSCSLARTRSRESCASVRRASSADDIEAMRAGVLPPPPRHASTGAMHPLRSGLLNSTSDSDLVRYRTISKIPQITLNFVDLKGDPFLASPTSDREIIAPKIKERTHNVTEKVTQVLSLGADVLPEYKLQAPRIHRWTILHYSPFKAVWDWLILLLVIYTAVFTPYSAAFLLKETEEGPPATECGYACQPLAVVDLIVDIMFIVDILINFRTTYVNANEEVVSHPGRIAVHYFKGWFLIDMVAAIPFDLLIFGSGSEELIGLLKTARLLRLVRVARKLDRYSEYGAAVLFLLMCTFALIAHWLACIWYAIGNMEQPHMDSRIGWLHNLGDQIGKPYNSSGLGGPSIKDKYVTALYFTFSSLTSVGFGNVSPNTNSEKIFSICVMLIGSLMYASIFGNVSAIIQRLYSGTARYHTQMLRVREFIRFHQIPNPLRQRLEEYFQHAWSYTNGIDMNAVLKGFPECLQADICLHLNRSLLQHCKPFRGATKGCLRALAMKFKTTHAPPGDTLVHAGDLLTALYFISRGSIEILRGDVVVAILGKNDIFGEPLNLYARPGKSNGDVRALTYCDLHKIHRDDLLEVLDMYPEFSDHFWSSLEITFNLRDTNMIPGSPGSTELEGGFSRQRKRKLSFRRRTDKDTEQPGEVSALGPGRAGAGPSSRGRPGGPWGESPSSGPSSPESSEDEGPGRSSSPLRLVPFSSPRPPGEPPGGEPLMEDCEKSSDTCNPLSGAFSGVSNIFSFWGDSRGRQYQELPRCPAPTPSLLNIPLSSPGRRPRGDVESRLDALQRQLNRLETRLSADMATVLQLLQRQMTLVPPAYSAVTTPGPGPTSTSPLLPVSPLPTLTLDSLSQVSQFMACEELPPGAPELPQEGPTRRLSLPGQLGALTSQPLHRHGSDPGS

[4] = Dissociation constant, pKa of the compound; assay type: physicochemical
[5] = Aqueous solubility of the compound at pH 7.4 after 24 hrs; assay type: physicochemical; conditions: aqueous medium
Cytochrome P450 3A4 = Cytochrome P450 3A4 (Homo sapiens, UniProt P08684); assay: Inhibition of human recombinant CYP3A4 expressed in Escherichia coli; assay type: ADME
Sequence of Cytochrome P450 3A4 (P08684 whole entry): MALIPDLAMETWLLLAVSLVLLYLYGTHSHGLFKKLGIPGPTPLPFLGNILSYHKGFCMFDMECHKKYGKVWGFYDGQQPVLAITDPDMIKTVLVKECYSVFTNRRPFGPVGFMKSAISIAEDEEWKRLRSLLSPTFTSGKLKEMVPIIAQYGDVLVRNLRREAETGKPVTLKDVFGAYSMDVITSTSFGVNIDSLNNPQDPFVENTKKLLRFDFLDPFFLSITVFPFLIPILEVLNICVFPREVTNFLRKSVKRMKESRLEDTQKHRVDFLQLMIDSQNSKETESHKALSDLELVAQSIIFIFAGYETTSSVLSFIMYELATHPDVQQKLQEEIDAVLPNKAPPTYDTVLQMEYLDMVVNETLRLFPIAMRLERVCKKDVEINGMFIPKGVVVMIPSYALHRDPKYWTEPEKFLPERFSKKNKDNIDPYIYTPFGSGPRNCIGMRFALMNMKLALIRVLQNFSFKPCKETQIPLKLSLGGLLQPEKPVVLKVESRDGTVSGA

Cytochrome P450 2D6 = Cytochrome P450 2D6 (Homo sapiens, UniProt P10635); assay: Inhibition of human recombinant CYP2D6 expressed in Escherichia coli; assay type: ADME
Sequence of Cytochrome P450 2D6 (P10635 whole entry): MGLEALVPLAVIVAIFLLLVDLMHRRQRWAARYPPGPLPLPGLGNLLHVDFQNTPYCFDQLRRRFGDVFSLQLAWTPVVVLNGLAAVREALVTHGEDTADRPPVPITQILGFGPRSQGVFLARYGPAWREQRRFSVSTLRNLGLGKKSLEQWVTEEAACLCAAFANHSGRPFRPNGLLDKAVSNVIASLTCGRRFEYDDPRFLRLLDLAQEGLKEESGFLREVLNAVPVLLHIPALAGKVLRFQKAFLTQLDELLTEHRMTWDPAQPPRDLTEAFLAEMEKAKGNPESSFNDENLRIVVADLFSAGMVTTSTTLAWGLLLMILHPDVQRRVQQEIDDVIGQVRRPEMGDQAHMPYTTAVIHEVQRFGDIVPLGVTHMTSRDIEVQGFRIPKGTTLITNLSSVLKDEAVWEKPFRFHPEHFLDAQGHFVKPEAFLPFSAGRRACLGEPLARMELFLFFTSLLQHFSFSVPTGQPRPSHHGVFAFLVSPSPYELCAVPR

[6] = Intrinsic clearance in human liver microsomes at 50 uM up to 45 mins; assay type: ADME, Microsome; conditions: read-out: CLH
[7] = Intrinsic clearance in human hepatocytes assessed per million cells; assay type: ADME, cell-based, Hepatocyte; conditions: read-out: CLH
[8] = Apparent permeability from apical to basolateral side of human Caco2 cells; assay type: ADME, cell-based; conditions: Caco-2
[9] = Fraction unbound in human plasma; assay type: ADME, cell-free
[10] = Oral bioavailability in rat; assay type: ADME, organism-based; conditions: in vivo
[11] = Clearance in iv dosed rat; assay type: ADME, organism-based; conditions: in vivo
[12] = Half life in iv dosed rat; assay type: ADME, organism-based; conditions: in vivo
[13] = Volume of distribution at steady state in iv dosed rat; assay type: ADME, organism-based; conditions: in vivo, read-out: Vdss

Structure (SMILES): OC(c1ccccc1)C(NC1CCCCC1)c1ccccc1 (centres undefined)
- inhibition [1]: inactive

Structure (SMILES): CN(C)[C@@H](c1ccccc1)[C@@H](O)c1ccccc1
- inhibition [1]: inactive

Structure (SMILES): CC(C)[C@@H]1CC[C@@H](C)C[C@@H]1P(=O)(c1ccccc1)c1ccccc1
- logD [2]: 6

Structure (SMILES): O[C@@H](c1ccccc1)[C@H](c1ccccc1)N1CCOCC1
- inhibition [1]: inactive

Structure (SMILES): NC(c1ccccc1)C(O)c1ccccc1 (centres undefined)
- inhibition [1]: inactive

- inhibition [1]: inactive
Structure (SMILES): O=C(Cc1ccccc1)N[C@@H](c1ccccc1)[C@@H](O)c1ccccc1

Structure (SMILES): c1ccc([C@@H]([C@H](c2ccccc2)N2CCCCC2)N2CCCCC2)cc1
- IC50 [1]: 0.2 µM
- IC50 [3]: 31.6 µM
- logD [2]: 4.1
- pKa [4]: 11.4
- solubility at 24 h [5]: 81 µM (≈ 28.2 µg/mL)
- IC50 (Cytochrome P450 3A4): 15.8 µM
- IC50 (Cytochrome P450 2D6): 0.316 µM
- microsomal CLint at 50 µM [6]: 17.6 µL/min/mg
- hepatocyte CLint [7]: < 4 µL/min/1e6 cells
- Papp A→B [8]: 10.2 ×10⁻⁶ cm/s
- fraction unbound [9]: 0.099
- bioavailability [10]: 26.6%

- inhibition [1]: inactive
Structure (SMILES): OC(c1ccccc1)C(c1ccccc1)N1CCNCC1 (centres undefined)

- inhibition [1]: inactive
Structure (SMILES): CC(=O)NC(c1ccccc1)C(O)c1ccccc1 (centres undefined)

- IC50 [1]: 0.6 µM
- logD [2]: 3.2
- pKa [4]: 10.4
- solubility at 24 h [5]: 92 µM (≈ 29.5 µg/mL)
- IC50 (Cytochrome P450 3A4): 12.6 µM
- IC50 (Cytochrome P450 2D6): 0.2 µM
- microsomal CLint at 50 µM [6]: 12 µL/min/mg
- hepatocyte CLint [7]: < 4 µL/min/1e6 cells
- Papp A→B [8]: 14 ×10⁻⁶ cm/s
- fraction unbound [9]: 0.17
- bioavailability [10]: 15.6%
- clearance [11]: 91.8 mL/min/kg
- half-life [12]: 1 h
- Vd [13]: 7.9 L/kg
Structure (SMILES): c1ccc([C@H]([C@@H](c2ccccc2)N2CCCC2)N2CCCC2)cc1
- IC50 [3]: 31.6 µM

Structure (SMILES): O[C@@H](c1ccccc1)[C@@H](c1ccccc1)N1CCCCC1
- inhibition [1]: inactive

Structure (SMILES): CCCOc1ccc(C(O)C(c2ccccc2)N2CCCC2)cc1 (centres undefined)
- inhibition [1]: inactive

- inhibition [1]: inactive
Structure (SMILES): c1ccc(C2NCCOC2c2ccccc2)cc1 (centres undefined)

Structure (SMILES): O[C@@H](c1ccccc1)[C@H](c1ccccc1)N1CCCC1
- inhibition [1]: inactive

Structure (SMILES): c1ccc([C@H]([C@@H](c2ccccc2)N2CCCCC2)N2CCCCC2)cc1
- IC50 [1]: 0.2 µM
- IC50 [3]: 25.1 µM
- logD [2]: 4
- pKa [4]: 11
- solubility at 24 h [5]: 95 µM (≈ 33.1 µg/mL)
- IC50 (Cytochrome P450 3A4): 20 µM
- IC50 (Cytochrome P450 2D6): 0.126 µM
- microsomal CLint at 50 µM [6]: 14.1 µL/min/mg
- hepatocyte CLint [7]: < 4 µL/min/1e6 cells
- Papp A→B [8]: 10.3 ×10⁻⁶ cm/s
- fraction unbound [9]: 0.065
- bioavailability [10]: 103%
- clearance [11]: 13.1 mL/min/kg
- half-life [12]: 15.1 h
- Vd [13]: 16.4 L/kg

- IC50 [1]: 0.3 µM
- logD [2]: 3.3
- pKa [4]: 10.5
- solubility at 24 h [5]: 100 µM (≈ 32 µg/mL)
- IC50 (Cytochrome P450 3A4): 12.6 µM
- IC50 (Cytochrome P450 2D6): 0.316 µM
- microsomal CLint at 50 µM [6]: 21.6 µL/min/mg
- hepatocyte CLint [7]: < 4 µL/min/1e6 cells
- Papp A→B [8]: 13.3 ×10⁻⁶ cm/s
- fraction unbound [9]: 0.17
- bioavailability [10]: 48.9%
- clearance [11]: 10.8 mL/min/kg
- half-life [12]: 7.1 h
- Vd [13]: 6.4 L/kg
Structure (SMILES): c1ccc([C@@H]([C@H](c2ccccc2)N2CCCC2)N2CCCC2)cc1
- IC50 [3]: 31.6 µM
